Measured values of several laboratories.
Each line is one published result; the experiments were not run side by side.
Target: Serine/threonine-protein kinase 25 (STK25, Homo sapiens, UniProt O00506)

O=C(c1ccc(Nc2ncc(Cl)c(-c3ccc(Cl)s3)n2)cc1)N1CCC(N2CCCC2)CC1 — remaining binding (binding; competition with immobilised ligand; 1 µM): 22%
CN(C)C(=O)Cn1cc(-c2nc(C3(c4ccc(-c5cnc(N)nc5)cc4)CC3)no2)cn1 — remaining binding (cell-free assay; competition with immobilised ligand; 1 µM): 100%
O=C(Nc1c[nH]nc1C(=O)NC1CCNCC1)c1cc(F)cc(F)c1 — remaining binding (binding; competition with immobilised ligand; 1 µM): 85%
O=C(NCCCN1CCOCC1)c1ccc(Nc2ncc(Cl)c(-c3ccc(Cl)s3)n2)cc1 — remaining binding (binding; competition with immobilised ligand; 1 µM): 89%
COc1cnc(Nc2cccc(S(N)(=O)=O)c2)nc1N1CCN(c2ccccc2)C(=O)C1 — remaining binding (binding; competition with immobilised ligand; 1 µM): 100%
CN(c1nccc(-c2cnn3ncccc23)n1)C1CC1 — remaining binding (binding; 1 µM): 100%
CCC(=O)N[C@H]1CC[C@@H](C(=O)N(C)c2ccc(-c3nc4ccccc4o3)cc2)C1 — remaining binding (cell-free assay; competition with immobilised ligand; 1 µM): 100%
C[C@@H]1CCN(c2nccc(-c3cnn4ncccc34)n2)C1 — remaining binding (binding; 1 µM): 100%
c1ccc(N2CCN(Cc3nc4ccccc4[nH]3)CC2)nc1 — remaining binding (binding; competition with immobilised ligand; 1 µM): 94%
c1cnn2ncc(-c3ccnc(N4CCC45COC5)n3)c2c1 — remaining binding (binding; 1 µM): 100%
CCCOc1ccc([C@H]2[C@H](C(=O)O)[C@@H](c3ccc4c(c3)OCO4)CN2CC(=O)Nc2c(CC)cccc2CC)cc1 — remaining binding (cell-free assay; competition with immobilised ligand; 1 µM): 100%
CNC(=O)[C@@H]1CC[C@@H](n2c(-c3ccc4cnccc4c3)nc3ccc(C(=O)NCc4cccc(C(N)=O)c4)cc32)C1 — remaining binding (binding; competition with immobilised ligand; 1 µM): 100%
O=C(NCCCC1CCCCC1)c1ccc(CNC(=O)c2cnn(-c3ccccc3)c2C(F)(F)F)cc1 — remaining binding (cell-free assay; competition with immobilised ligand; 0.1 µM): 81%
N[C@@H]1CCN(c2nccc(-c3cnn4ncccc34)n2)C1 — remaining binding (binding; 1 µM): 100%
O=C(c1ccc(Nc2ncc(Cl)c(-c3cc4ccccc4s3)n2)cc1)N1CCC(N2CCCC2)CC1 — remaining binding (binding; competition with immobilised ligand; 1 µM): 32%
Nc1ncc2c(n1)-c1c([nH]c3ccc(C#CC4CC4)cc13)CCCC2 — remaining binding (binding; competition with immobilised ligand; 1 µM): 100%
COc1ccnn2ncc(-c3ccnc(N(C)C)n3)c12 — remaining binding (binding; 1 µM): 100%
C[C@@H](c1ccc(-n2cnc3c(N)ncnc32)cc1)N1CCc2nn(C)c(Cc3ccccc3)c2C1=O — remaining binding (binding; competition with immobilised ligand; 0.1 µM): 86%
CN(CCCC(F)(F)F)c1nccc(-c2cnn3ncccc23)n1 — remaining binding (binding; 1 µM): 100%
CC1=C(C#N)[C@@H](c2ccc3[nH]nc(C)c3c2)C(C#N)=C(c2ccc(Cl)cc2)N1 — remaining binding (cell-free assay; competition with immobilised ligand; 1 µM): 100%
c1cncc(-c2cccc(Nc3nccc(NC4CCCCC4)n3)c2)c1 — remaining binding (binding; competition with immobilised ligand; 10 µM): 100%
